Assay outcomes as filed in PubChem.
Compounds with a hit are over-represented: about 1.9% of the library has one in this group of screens.
Tb MetRS inh: Trypanosoma brucei MetRS inhibition; purified T. brucei MetRS, ATP depletion, Kinase-Glo luminescence; inhibition, % at 11.9 µM; hit rate 0.4% among 360,000;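 active means inhibition above a per-plate cutoff of the control wells' mean inhibition plus 3 SD, cut at about 5.5% in these data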;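 further: 0% = DMSO wells median and 100% = median of wells with control inhibitor compound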
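Material: T. brucei methionyl-tRNA synthetase, purified; reagent: substrates ATP, L-methionine and bulk Escherichia coli tRNA; dosing: 11.9 µM single point; timing: 15 min plus 2 h at 25 °C; detection: luminescence of leftover ATP; evaluation: % inhibition; control set: DMSO-only wells as low control; replicates: singlicate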
PLC-gamma1 inh: blocks human PLC-gamma1 enzyme activity | P19174 | purified PLC-gamma1, fluorogenic substrate, fluorescence | inhibition, % at 12.2 µM | hit rate 0.84% among 370,000; in the data active means inhibition above about 9.5%
DAGLB inh: blocks human DAGLB lipase activity; Q8NCG7; inhibition, % at 5.17 µM; hit rate 0.059% among 340,000; AID 504411; HEK293T DAGLB membrane lysate, EnzChek fluorogenic substrate; in the data active means inhibition above about 34%;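 further: 0% = enzyme with vehicle and 100% = wells lacking enzyme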
HGIII-sPLA2 inh: Blocks human group III sPLA2 activity. Q9NZ20. QFRET BODIPY PC-A2 liposome hydrolysis, fluorescence. inhibition, % at 12.2 µM. hit rate 0.56% among 370,000;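 active means inhibition above mean plus 3 SD of compounds lying within the high and low control bounds, cut at about 19% in these data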;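 further: 0% = median of test compound wells and 100% = no enzyme DMSO wells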
Target sequence (Q9NZ20 whole entry, looked up): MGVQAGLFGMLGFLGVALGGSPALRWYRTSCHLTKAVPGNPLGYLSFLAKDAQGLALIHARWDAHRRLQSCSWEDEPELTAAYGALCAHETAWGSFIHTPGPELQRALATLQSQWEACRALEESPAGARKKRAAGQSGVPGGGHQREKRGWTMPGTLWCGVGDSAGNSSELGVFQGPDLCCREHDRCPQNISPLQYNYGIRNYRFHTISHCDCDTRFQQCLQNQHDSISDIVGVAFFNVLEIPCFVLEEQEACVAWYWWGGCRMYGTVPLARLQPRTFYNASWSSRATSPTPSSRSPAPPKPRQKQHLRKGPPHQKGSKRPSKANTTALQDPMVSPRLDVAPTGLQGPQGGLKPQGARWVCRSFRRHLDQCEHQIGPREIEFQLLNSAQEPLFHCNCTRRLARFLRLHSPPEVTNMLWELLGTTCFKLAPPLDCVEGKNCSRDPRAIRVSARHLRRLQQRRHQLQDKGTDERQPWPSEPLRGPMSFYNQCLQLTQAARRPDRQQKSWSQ
PLC-beta3 inh: PLC-beta3 (human) inhibition, primary screen; Q01970; Purified PLC-beta3, fluorogenic substrate, fluorescence; inhibition, % at 12.2 µM; hit rate 0.18% among 370,000; in the data active means inhibition above about 11%;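 further: 0% = median of compound wells on plate and 100% = full blocker control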
sPLA2 confirm: human GIII-sPLA2 inhibition, confirmation. shares compounds with HGIII-sPLA2 inh. recombinant hGIII-sPLA2, BODIPY PC-A2 QFRET fluorescence. inhibition, % at 12.2 µM. hit rate 34% among 2,000. AID 743280;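 active means mean inhibition across triplicates above the hit cutoff set in the earlier primary screen, cut at about 19% in these data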;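 further: 0% = enzyme with DMSO and 100% = DMSO wells lacking enzyme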
535nm interf: optically interferes with 535nm fluorescence in sPLA2 counter-screen; hit rate 8.5% among 2,000; BODIPY FL product fluorescence interference, QFRET; inhibition, % at 12.2 µM; shares compounds with HGIII-sPLA2 inh;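 active means average inhibition above the solvent-only control mean plus 3 SD, cut at about 6% in these data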;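 further: 0% = DMSO with substrate plus product and 100% = DMSO with substrate alone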
BODIPY interf DR: interferes with 535nm fluorescence in dose response counter-screen | shares compounds with HGIII-sPLA2 inh | BODIPY FL product fluorescence interference, cell-free | IC50, µM | 240 tested, under 10 active | AID 743455;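 active means IC50 at or below 10 µM; inactive means IC50 above 10 µM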
The depositor's hits bear a star; x = no result shown.

SMILES | Tb MetRS inh | PLC-gamma1 inh | DAGLB inh | HGIII-sPLA2 inh | PLC-beta3 inh | sPLA2 confirm | 535nm interf | others
O=C1CCCN1CCCn1cnc2c([nH]c3ccc(F)cc32)c1=O | 0.0 | -0.4 | 3.3 | -2.9 | -4.1 | x | x
O=C(Nc1nnc(SCC(=O)N2CCOCC2)s1)c1ccccc1Cl | -1.4 | -0.7 | -0.2 | 12.3 | 3.6 | x | x
O=C(O)Cn1c(O)c(C=Nc2ccccc2)sc1=S | 0.1 | -6.8 | 2.3 | -3.0 | -7.9 | x | x
Cc1cc(C)nc(SCCn2c(N3CC(C)OC(C)C3)nc3c2c(=O)n(C)c(=O)n3C)n1 (stereo not given) | -0.5 | -0.5 | 1.7 | 5.0 | -6.3 | x | x
COC(=O)c1ccc(C(=O)Nc2ccc3c(c2)C(=O)NC3=O)cc1 | -0.3 | -13.4 | -3.3 | 22.5* | -26.3 | 0.1 | 6.8*
NC(=O)c1ccc(NC(=O)COC(=O)C2CCN(S(=O)(=O)c3cccs3)CC2)cc1 | -0.2 | 5.3 | -1.4 | -2.3 | -2.9 | x | x
O=S(=O)(c1ccc(NC(=S)NN=Cc2ccccc2O)cc1)N1CCCCC1 | -0.5 | -115.9 | 7.0 | 26.0* | -151.2 | 33.3* | 9.8*
CCC(=O)Nc1ccc(Cl)cc1C(=O)c1ccc[nH]1 | x | 8.0 | x | 14.1 | -2.4 | x | x
Cc1nc2ccc(NC(=O)c3c(Cl)cccc3Cl)cc2c(=O)[nH]1 | x | -9.0 | x | 4.1 | -14.3 | x | x
[C-]#[N+][C@]12C(=O)[C@H](C=C(Cl)[C@@]1(C)C=C)C(C)(C)[C@H]1C(=O)N(C)c3cccc2c31 | x | 0.0 | x | 30.6* | -3.8 | 21.2* | -12.9
COc1ccc(CCNC(=O)c2cnc3ccccn3c2=O)cc1 | 0.0 | -24.9 | -0.5 | 21.0* | -37.0 | -5.2 | -4.0
Cc1ccc(C2c3[nH]c4ccccc4c3C[C@H]3C(=O)N(c4ccccc4C(=O)N4CCC[C@@H]4C(=O)O)C(=O)N23)cc1 (stereo not given in full) | 4.5 | -18.1 | 1.1 | -23.9 | -24.3 | x | x
O=c1oc2cc(O)ccc2s1 | 0.1 | 0.4 | -0.4 | 19.7* | 2.3 | 3.5 | -1.7
CC1(C(=O)NC(=S)NNC(=O)c2ccncc2)CCCCC1 | -0.3 | -2.2 | 1.4 | 26.4* | -2.6 | 20.1* | -11.2
Cc1cccc(NC(=S)NCCCN2CCOCC2)c1 | 0.5 | 3.4 | 3.5 | 19.3* | 1.3 | 3.1 | 0.1
Nc1ccccc1Nc1cc(-c2ccccc2)nn1-c1ccccc1 | 0.9 | -147.9 | 11.1 | 16.2 | -173.5 | x | x
Cc1ccc(-c2cc(C#N)c3n(c2=O)CCC3)cc1 | x | -12.8 | x | 18.4 | -15.5 | x | x
Cc1ccc(C(C#N)c2ccc(Cl)nn2)cc1 (stereo not given) | -1.8 | -0.5 | -5.5 | -1.3 | 5.5 | x | x
OCC1COC(c2ccccc2)=N1 (stereo not given) | x | 2.2 | x | 18.8 | 3.6 | x | x
O=C(NC1CCCCN(Cc2cccc(C(F)(F)F)c2)C1=O)c1ccc(-c2ccccc2)cc1 (stereo not given) | x | -1.0 | x | 3.1 | -2.0 | x | x
N#Cc1c(SCC(N)=O)nsc1SCc1ccc(Cl)cc1 | -0.3 | 5.3 | -0.4 | 29.7* | 2.4 | 8.6 | -9.5
O=C(CSc1nnc(-c2ccccc2)n1-c1ccc(Cl)cc1)NNC(=S)Nc1ccccc1 | 0.3 | 0.3 | 0.6 | 26.2* | -0.7 | 38.5* | -6.9 | BODIPY interf DR=>122
C[C@H](CO)N1C[C@H](C)[C@@H](CN(C)S(=O)(=O)c2cn(C)cn2)Oc2ccc(NC(=O)C3CCCCC3)cc2C1=O | -1.6 | -1.7 | -2.5 | 21.4* | 1.2 | -0.6 | -13.6
CCOc1ccc(NC(=O)COC(=O)C23CC4CC(CC(C4)C2)C3)c([N+](=O)[O-])c1 | -1.6 | -1.7 | -7.4 | 21.2* | -2.2 | -9.7 | -9.6
CCCNC(=O)Nc1cccc(NC(C)=O)c1 | 0.1 | 0.1 | 1.0 | -3.8 | -5.8 | x | x
COC(=O)c1ccc(OCCOc2ccccc2C)cc1 | -1.9 | 0.1 | -13.8 | 8.2 | -2.5 | x | x
O=c1cc(-c2ccccc2)oc2cc(O)c(O)c(O)c12 | 0.6 | -5.2 | 20.4 | 6.3 | -9.5 | x | x
